From ChEMBL document CHEMBL1143671, “Antibacterial nicotinamide adenine dinucleotide synthetase inhibitors: amide- and ether-linked tethered dimers with alpha-amino acid end groups” (J Med Chem, 2007) come the findings set out here.

Assay [1] deals with Staphylococcus aureus. Kind of assay: Antibacterial activity against Staphylococcus aureus ATCC 29213. The format is functional. The essentials: (§1)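 Broth tube dilution MIC. Bacteria subcultured from stock onto agar and grown overnight at 37 ± 2 °C in ambient air. Overnight cultures went into broth adjusted to about 5 × 10⁸ CFU/mL. Inhibitor started at 50 µg/mL with doubling dilutions over 10 tubes in duplicate. Each tube received 0.01 mL of challenge broth.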

The subject of a further assay is Pseudomonas aeruginosa. Briefly: Antibacterial activity against Pseudomonas aeruginosa ATCC 27853. Type of assay: functional. Summed up:
as §1

Assay [2] in a line: Inhibition of Bacillus subtilis NAD synthetase by fluorescence based assay. The essentials:
(§2)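 B. subtilis NAD synthetase, overexpressed and purified, 2.0 µg/mL. Coupled to yeast ADH (40 µg/mL) with 1% EtOH at pH 8.5: 58.5 mM HEPPS, 18.5 mM NH4Cl, 19.5 mM KCl, 9.75 mM MgCl2, 0.1 mM NaAD, 2.5% DMSO. No BOG; 0–0.01% Triton X-100. Started with 0.2 mM ATP. NADH read by fluorescence. Triplicate points; IC50 averaged over two experiments.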

Assay [3] deals with Bacillus subtilis. Kind of assay: Antibacterial activity against Bacillus subtilis ATCC 14289. The format is functional. The essentials: as §1
Assay [4] relates to Staphylococcus aureus. Briefly: Antibacterial activity against methicillin-resistant Staphylococcus aureus ATCC 33591. The format is functional. The essentials: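 Broth tube dilution MIC, performed by a contract lab. Bacteria were subcultured from stock onto agar and grown overnight at 37 ± 2 °C in ambient air. Overnight cultures went into broth adjusted to about 5 × 10⁸ CFU/mL. Inhibitor started at 50 µg/mL in doubling dilutions, 10 tubes in duplicate. Each tube received 0.01 mL of challenge broth.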

A short description of assay [5]: (§3) Inhibition of Bacillus subtilis NAD synthetase in presence of 0.001% Triton X-100 by fluorescence based assay. The essentials:
as §2

Assay [6] in a line: (§4) Inhibition of Bacillus subtilis NAD synthetase in presence of 0.01% Triton X-100 by fluorescence based assay. Summed up: as §2
Assay [7] is described as follows: (§5) Inhibition of yeast alcohol dehydrogenase in presence of 0.01% Triton X-100 by fluorescence based assay. Also on record: species or system Saccharomyces cerevisiae. The essentials: (§6)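 Yeast ADH 2.5 µg/mL in 60 mM HEPPS pH 8.5 with 0.5 mM NH4Cl, 20 mM KCl, 10 mM MgCl2, 60 mM ethanol, 2.5% DMSO and 0–0.01% Triton X-100. Started with 0.75 mM β-NAD and stopped with 1.2 M guanidine·HCl after 2 min. NADH fluorescence read at 355 nm excitation / 460 nm emission, pre-NAD blank subtracted. Triplicate points; IC50 averaged over two experiments.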

Assay [8] in a line: (§7) Inhibition of yeast alcohol dehydrogenase in presence of 0.001% Triton X-100 by fluorescence based assay. More on the design: species or system Saccharomyces cerevisiae. The essentials:
as §6

The nature of assay [9]: Inhibition of yeast alcohol dehydrogenase by fluorescence based assay. More on the design: species or system Saccharomyces cerevisiae. Summed up:
as §6

The subject of assay [10] is Bacillus subtilis. The description is as §3. Summed up:
as §2

The subject of assay [11] is Bacillus subtilis. The description is as §4. The essentials:
as §2

The subject of assay [12] is Saccharomyces cerevisiae. The assay is described as §5. The essentials: as §6
The subject of assay [13] is Saccharomyces cerevisiae. The description is as §7. The essentials: as §6

The MIC is the least concentration at which growth counts as inhibited. For orientation: IC50 means the concentration that gives 50% inhibition.

Values after ≈ are worked out from the molar mass of the structure shown. Active and inactive are the calls of the source. No cut-off for these calls is given here. Bounds are passed on as bounds.

For `C[N+](C)(C)[C@H](COCCCCCCCCOc1ccc(OCc2ccccc2)cc1)Cc1ccccc1`, the MIC with Staphylococcus aureus [1] was 0.78 µM; in the assay with Pseudomonas aeruginosa it was more than 50 µM; with Bacillus subtilis [3] it was 0.39 µM; in the assay with Staphylococcus aureus [4], 1.56 µM. The IC50 in assay [2] came out at 21 µM.

For the molecule `C[N+](C)(C)[C@@H](Cc1ccc(O)cc1)C(=O)OCCCCCCCCOc1ccc(OCc2ccccc2)cc1`, in [2], the IC50 stood at 53 µM. In addition, the figures for the MIC against Bacillus subtilis [3] and against Staphylococcus aureus [4] were 1.56 µM and 3.13 µM, respectively.

In the case of `C[N+](C)(C)c1ccc(CC(=O)OCCCCCCCCOc2ccc(OCc3ccccc3)cc2)cc1`, the MIC in the assay on Staphylococcus aureus [1] was 9.4 µM; with Pseudomonas aeruginosa, more than 50 µM; against Bacillus subtilis [3] it was 2 µM; against Staphylococcus aureus [4] it was 6.2 µM. The molecule also yielded an IC50 in [2] of 41 µM.

With `C[C@H]1c2cccc(O)c2C(=O)C2=C(O)[C@]3(O)C(=O)C(C(N)=O)=C(O)[C@@H](N(C)C)[C@@H]3[C@@H](O)[C@@H]21` [DOXYCYCLINE], the MIC was 1.56 µM (≈ 0.693 µg/mL) against Staphylococcus aureus [1], 1.56 µM (≈ 0.693 µg/mL) with Bacillus subtilis [3] and more than 30 µM in the assay on Staphylococcus aureus [4].

`N=C(N)N[C@H](COCCCCCCCCOc1ccc(OCc2ccccc2)cc1)c1ccccc1` gave an IC50 in assay [2] of 11 µM. The MIC with Bacillus subtilis [3] was determined as 3.13 µM (≈ 1.53 µg/mL); in the assay with Staphylococcus aureus [4] it was 0.78 µM (≈ 0.382 µg/mL).

`C[N+](C)(C)[C@H](C(=O)NCCCCCCCCOc1ccc(OCc2ccccc2)cc1)c1ccccc1` registered an IC50 in [2] of 45 µM. Besides, the MIC with Bacillus subtilis [3] and against Staphylococcus aureus [4] was 1.56 µM each time.

`CO[C@H]1/C=C/O[C@@]2(C)Oc3c(C)c(O)c4c(O)c(c(/C=N/N5CCN(C)CC5)c(O)c4c3C2=O)NC(=O)/C(C)=C\C=C\[C@H](C)[C@H](O)[C@@H](C)[C@@H](O)[C@@H](C)[C@H](OC(C)=O)[C@@H]1C` [RIFAMPIN] showed an MIC in the assay on Bacillus subtilis [3] of 1.5 µM (≈ 1.23 µg/mL).

Take `C[N+](C)(C)[C@@H](Cc1ccccc1)C(=O)NCCCCCCCCOc1ccc(OCc2ccccc2)cc1`: the IC50 in assay [5] is 27.8 µM; in assay [6], 104 µM; in assay [7], more than 1500 µM; in [8] it was more than 1500 µM; in [9], more than 1500 µM; in assay [2], 40 µM. Moreover, the MIC was 0.78 µM in the assay with Staphylococcus aureus [1], more than 50 µM in the assay on Pseudomonas aeruginosa, 0.39 µM in the assay on Bacillus subtilis [3] and 0.78 µM against Staphylococcus aureus [4].

For `COc1cccc(OC)c1C(=O)N[C@@H]1C(=O)N2[C@@H]1SC(C)(C)[C@@H]2C(=O)O` [METHICILLIN], the minimal inhibitory concentration (MIC) against Staphylococcus aureus [1] amounted to 1 µM (≈ 0.38 µg/mL); against Staphylococcus aureus [4], 32 µM (≈ 12.2 µg/mL).

On to `C[N+](C)(C)[C@H](COCCCCCCCCOc1ccc(OCc2ccccc2)cc1)c1ccccc1`, for which the IC50 in [2] came out at 38 µM. The results for the MIC in the assay on Bacillus subtilis [3] and in the assay with Staphylococcus aureus [4] were 0.78 µM and 3.13 µM, respectively.

For `C[N+](C)(C)[C@@H](Cc1ccccc1)C(=O)OCCCCCCCCOc1ccc(OCc2ccccc2)cc1`, the IC50 in [5] was determined as 16.5 µM; in [6], 37 µM; in assay [7] it was 266 µM; in assay [8], 69 µM; in [9] it was 27 µM; in assay [2] it was 22 µM. Moreover, the minimal inhibitory concentration (MIC) is 0.78 µM with Staphylococcus aureus [1], more than 50 µM with Pseudomonas aeruginosa, 0.78 µM against Bacillus subtilis [3] and 0.78 µM against Staphylococcus aureus [4].

In turn, `N=C(N)N[C@@H](Cc1ccccc1)C(=O)NCCCCCCCCOc1ccc(OCc2ccccc2)cc1` showed an IC50 in assay [2] of 12 µM. For the same molecule, the minimal inhibitory concentration (MIC) is 3.13 µM (≈ 1.62 µg/mL) with Bacillus subtilis [3] and 1.56 µM (≈ 0.806 µg/mL) against Staphylococcus aureus [4].

In the case of `O=C(O)c1cn(C2CC2)c2cc(N3CCNCC3)c(F)cc2c1=O` [CIPROFLOXACIN], the MIC against Bacillus subtilis [3] and against Staphylococcus aureus [4] was 0.5 µM (≈ 0.166 µg/mL) in each case.

With `C[N+](C)(C)[C@@H](Cc1c[nH]c2ccccc12)C(=O)OCCCCCCCCOc1ccc(OCc2ccccc2)cc1`, the IC50 in assay [2] was found to be 19 µM.

In assay [2], `N=C(N)N[C@H](C(=O)NCCCCCCCCOc1ccc(OCc2ccccc2)cc1)c1ccccc1` gave an IC50 of 19 µM. Further, the MIC against Bacillus subtilis [3] and in the assay on Staphylococcus aureus [4] was 1.56 µM (≈ 0.784 µg/mL) throughout.

For `Clc1ccccc1C(c1ccccc1)(c1ccccc1)n1ccnc1` [CLOTRIMAZOLE], the result with Bacillus subtilis [10], with Bacillus subtilis [11], in the assay on Saccharomyces cerevisiae [12] and with Saccharomyces cerevisiae [13] was inactive. Moreover, the IC50 in [9] is 96.5 µM; in assay [2], more than 1500 µM.

Turning to `CC1(C)S[C@@H]2[C@H](NC(=O)[C@H](N)c3ccccc3)C(=O)N2[C@H]1C(=O)O` [AMPICILLIN], the MIC was 0.2 µM (≈ 0.0699 µg/mL) against Bacillus subtilis [3] and more than 50 µM against Staphylococcus aureus [4].

On to `N=C(N)N[C@H](COCCCCCCCCOc1ccc(OCc2ccccc2)cc1)Cc1ccccc1`, for which, in assay [2], the IC50 was found to be 11 µM. The MIC in the assay with Bacillus subtilis [3] was 3.13 µM (≈ 1.58 µg/mL); in the assay on Staphylococcus aureus [4], 0.78 µM (≈ 0.393 µg/mL).
